In ChEMBL document CHEMBL1148355, “Inhibition of group IVA cytosolic phospholipase A2 by novel 2-oxoamides in vitro, in cells, and in vivo” (J Med Chem, 2004):

Key:
[1] = target: T1, Cytosolic phospholipase A2 (Homo sapiens) (UniProt P47712); test: Mole fraction of compound in the total substrate interface required to inhibit human GIVA PLA2 by 50%
T1 sequence (whole entry): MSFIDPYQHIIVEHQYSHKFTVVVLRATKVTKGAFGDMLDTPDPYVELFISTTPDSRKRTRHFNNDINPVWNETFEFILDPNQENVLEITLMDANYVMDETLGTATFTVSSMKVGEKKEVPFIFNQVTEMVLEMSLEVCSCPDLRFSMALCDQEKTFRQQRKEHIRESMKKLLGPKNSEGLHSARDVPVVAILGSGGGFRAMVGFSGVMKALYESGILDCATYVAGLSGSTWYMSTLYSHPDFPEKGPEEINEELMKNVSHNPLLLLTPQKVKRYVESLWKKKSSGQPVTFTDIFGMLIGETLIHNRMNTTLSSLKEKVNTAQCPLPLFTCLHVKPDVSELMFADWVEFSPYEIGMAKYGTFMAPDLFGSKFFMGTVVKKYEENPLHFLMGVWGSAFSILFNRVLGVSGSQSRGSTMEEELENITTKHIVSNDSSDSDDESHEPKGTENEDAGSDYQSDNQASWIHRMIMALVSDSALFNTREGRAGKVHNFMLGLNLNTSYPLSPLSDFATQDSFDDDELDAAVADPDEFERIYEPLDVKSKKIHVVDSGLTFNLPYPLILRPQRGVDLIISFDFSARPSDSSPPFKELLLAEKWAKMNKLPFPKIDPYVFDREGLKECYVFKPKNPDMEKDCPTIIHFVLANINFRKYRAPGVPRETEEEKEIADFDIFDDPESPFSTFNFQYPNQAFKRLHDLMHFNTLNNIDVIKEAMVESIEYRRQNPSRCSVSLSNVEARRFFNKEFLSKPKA
In short: (§1)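 GIVA PLA2 activity measured on mixed micelles of TX-100 (400 μM), 1-palmitoyl-2-[14C]arachidonoyl PC (97 μM) and PIP2 (3 μM, 0.6 mol %). Inhibitor surface mole fraction varied within the micelles; percent inhibition calculated relative to a DMSO control. Xi(50) is the mole fraction giving 50% inhibition, obtained by a logarithmic or linear fit.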

Mus musculus [2] = species on record: Mus musculus; test: Tested on P388D1 macrophage-like cell line (AA-derived products) for inhibition of the GIVA PLA2 in the long-term lipopolysaccharide; type: functional, organism-based
Mus musculus [3] = species on record: Mus musculus; test: Tested on P388D1 macrophage-like cell line (PGE2 production) for inhibition of the GIVA PLA2 in the long-term lipopolysaccharide; type: functional, organism-based
In short: (§2)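 P388D1 murine macrophages plated at 10^6 cells/well and left to adhere overnight. Starved 1 h in 0.2% FCS medium. Compound added in DMSO (<0.5% v/v) 30 min before 100 ng/mL LPS for 18 h. Medium PGE2 measured by enzyme immunoassay and normalized to DMSO/LPS controls. IC50 taken from a logarithmic fit.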

Rattus norvegicus [4] = test: Compound was tested for in vivo analgesic activity in rat; type: functional
Rattus norvegicus [5] = test: Compound was tested for in vivo antiinflammatory activity in rat; type: functional, organism-based
In short: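 Carrageenan paw edema in Fisher 344 rats (150–200 g), both sexes. Edema induced by 0.1 mL 2% w/v carrageenan in saline, intradermal into the right footpad. Compound suspended in Tween 80/water and given ip at the same time. Rats killed at 3.5 h, injected minus uninjected paw weight taken, and % inhibition calculated vs water controls. Four concentrations tested, two groups of five; mean of two experiments.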

[6] = target: T1, Cytosolic phospholipase A2 (Homo sapiens); test: Percent inhibition of human GIVA PLA2 by the compound at a concentration (mole fraction) of 0.01; in short: as §1
[7] = target: T1, Cytosolic phospholipase A2 (Homo sapiens); test: Percent inhibition of human GIVA PLA2 by the compound at a concentration (mole fraction) of 0.08; in short: as §1
Mus musculus [8] = species on record: Mus musculus; test: Compound was tested on P388D1 macrophage-like cell line (AA-derived products) for inhibition of the GIVA PLA2 in the long-term lipopolysaccharide; type: functional, organism-based
Mus musculus [9] = species on record: Mus musculus; test: Compound was tested on P388D1 macrophage-like cell line (PGE2 production) for inhibition of the GIVA PLA2 in the long-term lipopolysaccharide; type: functional, organism-based; in short: as §2
[10] = target: T1, Cytosolic phospholipase A2 (Homo sapiens); test: Percent inhibition of human GIVA PLA2 by the compound at a concentration (mole fraction) of 0.05; in short: as §1
[11] = target: T1, Cytosolic phospholipase A2 (Homo sapiens); test: Percent inhibition of human GIVA PLA2 by the compound at a concentration (mole fraction) of 0.02; in short: as §1
[12] = in the assay text read “of 0.091” for “of 0.01”

Work on CCCCCCCCCCCCCCC(=O)C(=O)NCCCC(=O)O yielded an X1(50) [1] of 0.017, an IC50 (Mus musculus [2]) of 8.6 µM and an IC50 (Mus musculus [3]) of 7.8 µM. It also gave an Analgesic activity (Rattus norvegicus [4]) of 93% and an EC50 (Rattus norvegicus [5]) of 0.01 mmol/kg.

CCCCCCCCCCCCCC(=O)C(=O)N[C@@H](C)CCC(=O)O was tested, and the X1(50) [1] was 0.021.

Molecule NC(=O)C(=O)CCCCc1ccccc1 has an inhibition [6] of 0%.

In the case of CCCCCCCC/C=C\CCCCCCCCNC(=O)C(=O)CCCCC, the inhibition [6] is reported as 0%.

CCCCCCCCCCCCCCC(=O)C(=O)NCCCC(=O)OC showed an inhibition [7] of 0%.

Work on CCCCCCCCCCOC[C@@H](CCC(=O)O)NC(=O)C(=O)CCCCCCCCCC yielded an X1(50) [1] of 0.047.

For CCCCCCCCCCC(=O)C(=O)N[C@@H](CCCC)CCC(=O)O, the X1(50) [1] was 0.009, the IC50 (Mus musculus [8]) was 7.6 µM and the IC50 (Mus musculus [9]) was 5.8 µM. The Analgesic activity (Rattus norvegicus [4]) was 63% and the EC50 (Rattus norvegicus [5]) was 0.1 mmol/kg.

With CCCCCCC(=O)C(=O)N[C@H](CCC(=O)O)Cc1ccccc1 the inhibition [6, 12] was 24%.

Work on CCCCCCCCCCCCCCCC(=O)NCCCC(=O)O yielded an inhibition [7] of 22%.

CCCCCCCCCCCCCC(=O)C(=O)N[C@H](CCC(=O)O)CC(C)C showed an X1(50) [1] of 0.017, an IC50 (Mus musculus [8]) of 4.6 µM and an IC50 (Mus musculus [9]) of 10 µM. For the same molecule, the Analgesic activity (Rattus norvegicus [4]) was 69% and the EC50 (Rattus norvegicus [5]) was 0.008 mmol/kg.

CCCCCCC(=O)C(=O)NCCCC(=O)O showed an inhibition [10] of 0%.

Work on CCCCCCCCCCCCCC(=O)C(=O)N1CCC[C@H]1CCC(=O)O yielded an inhibition [6, 12] of 24%.

With CCCCCCCCCCC(=O)C(=O)N[C@H](CCCC)CCC(=O)O the X1(50) [1] was 0.068.

CCCCCCCCCCCCCC(=O)C(N)=O gave an inhibition [6] of 0%.

Work on CCCCCCCCCCCCCCCCNC(=O)C(=O)CC yielded an inhibition [6] of 0%.

With CCCCCCCCCCCCCC(=O)C(=O)N[C@@H](CCCC)CCC(=O)O the X1(50) [1] was 0.01.

Molecule CCCCCCCCCCC(=O)C(=O)N[C@H](CCC(=O)O)CC(C)C has an X1(50) [1] of 0.021.

For CCCCCCCCCCC(=O)C(=O)N1CCC[C@H]1CCC(=O)O, the inhibition [6, 12] was 0%.

CCCCCCCCCCOC[C@H](CCC(=O)O)NC(=O)C(=O)CCCCCCCCCC gave an X1(50) [1] of 0.045.

For CCCCCCCCCCCCCC(=O)C(=O)N[C@H](CCC(=O)O)Cc1ccccc1, the X1(50) [1] was 0.035.

For CCCCCCCCCCCCCCC(=O)C(=O)NCCCCC, the inhibition [11] was 22%.

For CCCCCCCC/C=C\CCCCCCCCNC(=O)C(=O)CCCCCCCCCCCCCC, the inhibition [10] was 0%.
